Measured values as given in the M2OR odorant receptor database.

What follows are compounds tested against T1, OR1A1 (Homo sapiens) (UniProt Q9P1Q5). Details: stereoisomer not certain.
T1 sequence (whole entry): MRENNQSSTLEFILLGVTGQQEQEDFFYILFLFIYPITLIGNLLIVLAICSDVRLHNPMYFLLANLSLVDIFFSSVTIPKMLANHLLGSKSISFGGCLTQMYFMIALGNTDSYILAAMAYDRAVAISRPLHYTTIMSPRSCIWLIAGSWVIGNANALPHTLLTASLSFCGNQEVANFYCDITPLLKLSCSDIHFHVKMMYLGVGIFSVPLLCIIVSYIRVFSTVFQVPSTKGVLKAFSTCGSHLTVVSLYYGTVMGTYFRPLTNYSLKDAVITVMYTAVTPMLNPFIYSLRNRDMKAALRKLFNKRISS
Method in brief: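 Whether a receptor–molecule pair is responsive (active) rests on the original authors' judgment that its measured signal was statistically different from baseline. Pairs without that judgment are non-responsive (inactive). Sources used varied assay methods, commonly transient luciferase assays in mammalian cell lines.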
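Further: active if original authors judged signal statistically different from baseline.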

Odorant receptor agonist call, active:
CCCCCCCC(C)=O, C=CC(C)(O)CCC=C(C)CCC=C(C)C (configuration not stated), CCCCCc1ccccn1, SCCc1ccccc1, CC(=O)OCCc1ccccc1, CC(=O)OCc1ccccc1, CC(C)=CCCC(C)=CCO

Odorant receptor agonist call, inactive:
CCCCCCC1CCC(=O)O1 (configuration not stated), CC1=CCC2CC1C2(C)C (configuration not stated), Cc1occc1S, CC(=O)c1ccc(C)cc1, CCCCCCCCC(=O)O, SCc1cccs1, COC(=O)C=Cc1ccccc1, CCOC(C)OCC, CCCCC=CC=CC=O, CC=CC(=O)C(C)CC (configuration not stated), CCCCCCCCCC(=O)[O-].[H+], CC(C)=CCCC(C)=CC#N, C1CCNC1, CCCCCC(C)O (configuration not stated), CC(=O)c1cnccn1, CN(C)C, C=Cc1ccc(O)c(OC)c1, C=CCSC, COc1ccc(C)cc1O, c1ccccc1, CC(=O)OCC=Cc1ccccc1, CCCCCC=O, CCC=O, CCCCCCO, CCOC(=O)CCC(C)C, CC(=O)c1ccccc1N, CCCCC(=O)OCC, C=C1CCC2(C(C)C)CC12 (configuration not stated), CCC=CCCC=CC=O, CCCCCCC(=O)[O-].[H+]
